ChEMBL document CHEMBL3352472, “Discovery of 4-aryl-7-hydroxyindoline-based P2Y1 antagonists as novel antiplatelet agents” (J Med Chem, 2014)
In brackets after ≈: the same amount, converted by molar mass. One block for each molecule: values may come before it. Activity calls are given as the source filed them. No cut-off for these calls is given here.

Experiments:
Oryctolagus cuniculus [1] = experiment: Antithrombotic activity in rabbit model of electrically-induced carotid artery thrombosis assessed as reduction in thrombus formation dosed 30 mins before electrical stimulation; format: functional, organism-based
hERG (KCNH2) = hERG (KCNH2) (Homo sapiens, UniProt Q12809); experiment: Inhibition of human ERG at 1 uM by patch clamp assay
P2Y purinoceptor 2 = P2Y purinoceptor 2 (Homo sapiens, UniProt P41231); experiment: Antagonist activity at P2Y2 receptor (unknown origin)
P2Y purinoceptor 12 = P2Y purinoceptor 12 (Homo sapiens, UniProt Q9H244); experiment: Antagonist activity at P2Y12 receptor (unknown origin)
[2] = Aqueous solubility of the compound at pH 3 using compound in amorphous solid form; format: physicochemical; settings: buffer
Oryctolagus cuniculus [3] = experiment: Induction of bleeding time in rabbit model of electrically-induced carotid artery thrombosis administered 30 mins before electrical stimulation; format: organism-based; settings: in vivo, 0.5 h
Summary of the method: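 Rabbits received an iv bolus plus continuous infusion (0.003 + 0.01 up to 0.3 + 1 mg/kg + mg·kg−1·h−1), started 30 min before carotid electrical stimulation and maintained throughout. Vehicle was 10% DMAc/2.5% PVP-K12/1% Pluronic F-108/D5W. Bleeding time was recorded up to 20 min after cuticle incision and expressed as fold of vehicle; mean ± SEM, n = 5–8 per group.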

P2Y purinoceptor 1 = P2Y purinoceptor 1 (Homo sapiens, UniProt P47900); experiment: Antagonist activity at P2Y1 receptor in washed human platelets assessed as 1 uM 2-methylthio-ADP-induced calcium flux by FLIPR assay; format: functional
[4] = Metabolic stability in human liver microsomes assessed as compound remaining at 0.5 uM after 10 mins; format: ADME; settings: read-out: Stability
Summary of the method: (§1)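 Compound at 0.5 μM incubated 10 min with 1 mg/mL human, rat or mouse liver microsomes; percentage of parent remaining reported.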

[5] = Metabolic stability in rat liver microsomes assessed as compound remaining at 0.5 uM after 10 mins; format: ADME; settings: read-out: Stability; summary of the method: as §1
[6] = Metabolic stability in mouse liver microsomes assessed as compound remaining at 0.5 uM after 10 mins; format: ADME; settings: read-out: Stability; summary of the method: as §1
[7] = Clearance in rat at 0.5 mg/kg by cassette dosing method; format: ADME, organism-based; parameters: dose 0.5 mg/kg; settings: in vivo
[8] = Volume of distribution at steady state in rat at 0.5 mg/kg by cassette dosing method; format: ADME, organism-based; parameters: dose 0.5 mg/kg; settings: in vivo, read-out: Vdss
[9] = Oral bioavailability in rat at 0.5 mg/kg by cassette dosing method; format: ADME, organism-based; settings: in vivo
[10] = Antagonist activity at P2Y1 receptor in platelet-enriched rabbit plasma assessed as 10 uM ADP-induced platelet aggregation preincubated for 1 min followed by ADP induction measured at 5 mins by aggregometric analysis; format: cell-free; settings: Oryctolagus cuniculus
Oryctolagus cuniculus [11] = experiment: Induction of bleeding time in rabbit model of electrically-induced carotid artery thrombosis at 0.1 mg/kg, iv + 0.033 mg/kg/hr, iv dosed 30 mins before electrical stimulation (reference value: 1 +/- 0.05); format: organism-based; settings: in vivo, 0.5 h
Oryctolagus cuniculus [12] = experiment: Induction of bleeding time in rabbit model of electrically-induced carotid artery thrombosis at 0.3 mg/kg, iv + 1 mg/kg/hr, iv dosed 30 mins before electrical stimulation (reference value: 1 +/- 0.05); format: organism-based; settings: in vivo, 0.5 h
Oryctolagus cuniculus [13] = experiment: Induction of bleeding time in rabbit model of electrically-induced carotid artery thrombosis at 90% antithrombotic dose administered 30 mins before electrical stimulation (reference value: 1 +/- 0.05); format: organism-based; settings: in vivo, 0.5 h
[14] = Aqueous solubility of the compound; format: physicochemical; settings: buffer
Summary of the method: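 Amorphous solid; solubility measured at pH 3.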

[15] = Clearance in rat at 0.5 mg/kg, iv by discrete dosing method; format: ADME, organism-based; parameters: dose 0.5 mg/kg, route intravenous; settings: in vivo
Summary of the method: (§2)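 Discrete rat PK; 0.5 mg/kg iv given in solution in DMAc/cremophor/EtOH/water (10/10/10/70).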

[16] = Volume of distribution in rat at 0.5 mg/kg, iv by discrete dosing method; format: ADME, organism-based; parameters: dose 0.5 mg/kg, route intravenous; settings: in vivo; summary of the method: as §2
[17] = Half life in rat at 0.5 mg/kg, iv by discrete dosing method; format: ADME, organism-based; parameters: dose 0.5 mg/kg, route intravenous; settings: in vivo; summary of the method: as §2
[18] = Oral bioavailability in rat at 15 mg/kg by discrete dosing method; format: ADME, organism-based; settings: in vivo
Summary of the method: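 Discrete rat PK; 15 mg/kg oral and 0.5 mg/kg iv, both in solution in DMAc/cremophor/EtOH/water (10/10/10/70).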

Oryctolagus cuniculus [19] = experiment: Antithrombotic activity in rabbit model of electrically-induced carotid artery thrombosis assessed as reduction in thrombus formation at 0.003 mg/kg, iv + 0.01 mg/kg/hr, iv dosed 30 mins before electrical stimulation (reference value: 3 +/- 2%); format: functional
Oryctolagus cuniculus [20] = experiment: Antithrombotic activity in rabbit model of electrically-induced carotid artery thrombosis assessed as reduction in thrombus formation at 0.01 mg/kg, iv + 0.033 mg/kg/hr, iv dosed 30 mins before electrical stimulation (reference value: 3 +/- 2%); format: functional
Oryctolagus cuniculus [21] = experiment: Antithrombotic activity in rabbit model of electrically-induced carotid artery thrombosis assessed as reduction in thrombus formation at 0.03 mg/kg, iv + 0.1 mg/kg/hr, iv dosed 30 mins before electrical stimulation (reference value: 3 +/- 2%); format: functional
Oryctolagus cuniculus [22] = experiment: Antithrombotic activity in rabbit model of electrically-induced carotid artery thrombosis assessed as reduction in thrombus formation at 0.1 mg/kg, iv + 0.033 mg/kg/hr, iv dosed 30 mins before electrical stimulation (reference value: 3 +/- 2%); format: functional
Oryctolagus cuniculus [23] = experiment: Antithrombotic activity in rabbit model of electrically-induced carotid artery thrombosis assessed as reduction in thrombus formation at 0.3 mg/kg, iv + 1 mg/kg/hr, iv dosed 30 mins before electrical stimulation (reference value: 3 +/- 2%); format: functional
Oryctolagus cuniculus [24] = experiment: Induction of bleeding time in rabbit model of electrically-induced carotid artery thrombosis at 0.003 mg/kg, iv + 0.01 mg/kg/hr, iv dosed 30 mins before electrical stimulation (reference value: 1 +/- 0.05); format: organism-based; settings: in vivo, 0.5 h
Oryctolagus cuniculus [25] = experiment: Induction of bleeding time in rabbit model of electrically-induced carotid artery thrombosis at 0.01 mg/kg, iv + 0.033 mg/kg/hr, iv dosed 30 mins before electrical stimulation (reference value: 1 +/- 0.05); format: organism-based; settings: in vivo, 0.5 h
Oryctolagus cuniculus [26] = experiment: Induction of bleeding time in rabbit model of electrically-induced carotid artery thrombosis at 0.03 mg/kg, iv + 0.1 mg/kg/hr, iv dosed 30 mins before electrical stimulation (reference value: 1 +/- 0.05); format: organism-based; settings: in vivo, 0.5 h

P2Y purinoceptor 1, sequence (P47900 whole entry): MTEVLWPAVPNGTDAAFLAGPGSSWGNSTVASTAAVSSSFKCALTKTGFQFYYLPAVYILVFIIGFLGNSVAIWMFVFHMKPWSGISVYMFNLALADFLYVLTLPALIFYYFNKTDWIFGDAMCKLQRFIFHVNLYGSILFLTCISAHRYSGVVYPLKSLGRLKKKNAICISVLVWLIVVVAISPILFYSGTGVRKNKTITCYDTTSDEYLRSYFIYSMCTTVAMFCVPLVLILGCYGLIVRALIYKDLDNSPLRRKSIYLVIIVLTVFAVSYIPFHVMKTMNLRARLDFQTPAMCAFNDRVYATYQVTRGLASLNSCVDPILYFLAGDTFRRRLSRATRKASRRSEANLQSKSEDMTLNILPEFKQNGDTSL
hERG (KCNH2), sequence (Q12809 whole entry): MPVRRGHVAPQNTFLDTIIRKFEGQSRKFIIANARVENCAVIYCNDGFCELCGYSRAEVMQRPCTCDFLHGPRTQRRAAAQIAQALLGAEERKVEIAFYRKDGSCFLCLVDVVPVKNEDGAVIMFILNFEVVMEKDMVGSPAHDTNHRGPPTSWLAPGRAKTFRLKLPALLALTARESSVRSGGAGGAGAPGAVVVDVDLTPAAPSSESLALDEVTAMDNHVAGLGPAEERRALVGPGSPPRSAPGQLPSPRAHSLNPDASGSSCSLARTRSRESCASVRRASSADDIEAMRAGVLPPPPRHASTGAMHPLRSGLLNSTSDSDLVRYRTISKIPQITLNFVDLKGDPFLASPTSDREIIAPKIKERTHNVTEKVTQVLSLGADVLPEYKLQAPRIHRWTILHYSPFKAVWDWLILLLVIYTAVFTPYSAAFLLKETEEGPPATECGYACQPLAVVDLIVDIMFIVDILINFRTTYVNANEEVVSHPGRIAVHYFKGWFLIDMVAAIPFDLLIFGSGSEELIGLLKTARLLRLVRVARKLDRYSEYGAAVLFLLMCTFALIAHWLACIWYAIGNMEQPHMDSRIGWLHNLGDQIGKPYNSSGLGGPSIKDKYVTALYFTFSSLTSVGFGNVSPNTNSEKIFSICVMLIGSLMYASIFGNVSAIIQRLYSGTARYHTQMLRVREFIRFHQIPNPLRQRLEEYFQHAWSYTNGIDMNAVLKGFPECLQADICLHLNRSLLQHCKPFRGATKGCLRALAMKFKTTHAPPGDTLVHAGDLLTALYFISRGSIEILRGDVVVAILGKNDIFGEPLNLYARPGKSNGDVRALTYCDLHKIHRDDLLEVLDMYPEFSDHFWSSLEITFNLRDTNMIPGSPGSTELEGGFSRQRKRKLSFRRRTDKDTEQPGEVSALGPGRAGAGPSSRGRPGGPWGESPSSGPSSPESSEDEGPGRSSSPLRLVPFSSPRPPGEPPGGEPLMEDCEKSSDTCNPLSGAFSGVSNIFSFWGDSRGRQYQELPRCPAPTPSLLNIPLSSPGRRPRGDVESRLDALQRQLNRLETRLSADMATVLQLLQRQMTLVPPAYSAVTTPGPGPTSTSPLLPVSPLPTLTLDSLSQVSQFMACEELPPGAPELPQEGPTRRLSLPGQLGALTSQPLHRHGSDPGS
P2Y purinoceptor 12, sequence (Q9H244 whole entry): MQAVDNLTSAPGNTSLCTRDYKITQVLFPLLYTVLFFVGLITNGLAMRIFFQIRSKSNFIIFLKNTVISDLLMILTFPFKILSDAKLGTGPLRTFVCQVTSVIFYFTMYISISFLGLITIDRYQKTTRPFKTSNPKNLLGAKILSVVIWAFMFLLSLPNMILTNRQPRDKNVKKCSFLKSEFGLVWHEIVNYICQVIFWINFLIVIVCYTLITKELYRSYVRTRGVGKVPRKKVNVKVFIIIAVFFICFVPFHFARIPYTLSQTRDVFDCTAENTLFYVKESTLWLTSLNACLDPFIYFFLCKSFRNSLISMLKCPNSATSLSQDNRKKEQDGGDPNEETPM
P2Y purinoceptor 2, sequence (P41231 whole entry): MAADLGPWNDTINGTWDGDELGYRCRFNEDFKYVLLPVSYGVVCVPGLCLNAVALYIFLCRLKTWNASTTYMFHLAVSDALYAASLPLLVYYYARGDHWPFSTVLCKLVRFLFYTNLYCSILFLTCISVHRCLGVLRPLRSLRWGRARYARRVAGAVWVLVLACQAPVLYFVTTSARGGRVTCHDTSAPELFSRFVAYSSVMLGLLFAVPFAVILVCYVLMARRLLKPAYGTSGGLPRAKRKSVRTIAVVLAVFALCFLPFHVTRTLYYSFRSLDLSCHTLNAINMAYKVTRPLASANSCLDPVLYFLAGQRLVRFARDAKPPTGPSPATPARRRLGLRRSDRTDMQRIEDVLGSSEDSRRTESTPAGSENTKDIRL

Compound: CC(C)(C)CN1CCC2(CC1)CN(c1ccccc1NC(=O)Nc1nc3ccc(Cl)nc3s1)c1c(O)cc(F)c(-c3ccc(F)cc3)c12
inhibition (Oryctolagus cuniculus [1]): Active | inhibition at 1 µM (hERG (KCNH2)): 96% | IC50 (P2Y purinoceptor 2): > 10000 nM | IC50 (P2Y purinoceptor 12): > 10000 nM | solubility [2]: 3 µg/mL (≈ 4.35 µM) | Activity (Oryctolagus cuniculus [3]): Non-toxic | IC50 (P2Y purinoceptor 1): 0.12 nM | remaining at 10 min, 0.5 µM [4]: 100% | remaining at 10 min, 0.5 µM [5]: 93% | remaining at 10 min, 0.5 µM [6]: 100% | clearance [7]: 4 mL/min/kg | Vd [8]: 2.1 L/kg | bioavailability [9]: 30% | IC50 [10]: 590 nM

fold change (FC) (Oryctolagus cuniculus [11]): 3.7 | fold change (FC) (Oryctolagus cuniculus [12]): 4.7 | fold change (FC) (Oryctolagus cuniculus [13]): 4.7 | solubility [14]: < 1 µg/mL | IC50 (P2Y purinoceptor 1): 1.06 nM | remaining at 10 min, 0.5 µM [4]: 83% | remaining at 10 min, 0.5 µM [5]: 90% | remaining at 10 min, 0.5 µM [6]: 79% | clearance [15]: 1.3 mL/min/kg | Vd [16]: 0.4 L/kg | half-life [17]: 12 h | bioavailability [18]: 10% | IC50 [10]: 87 nM | fold change (FC) (Oryctolagus cuniculus [24]): 1.1 | fold change (FC) (Oryctolagus cuniculus [25]): 1.4 | fold change (FC) (Oryctolagus cuniculus [26]): 2.7
Compound: CC1(C)CN(c2ccccc2NC(=O)Nc2ccc(OC(F)(F)F)cc2)c2c(O)cc(F)c(-c3ccc(Cl)cc3)c21
inhibition (INH) (Oryctolagus cuniculus [19]): 22% | inhibition (INH) (Oryctolagus cuniculus [20]): 46% | inhibition (INH) (Oryctolagus cuniculus [21]): 50% | inhibition (INH) (Oryctolagus cuniculus [22]): 72% | inhibition (INH) (Oryctolagus cuniculus [23]): 95%
